Assay results published in article PMC5379986 (The Journal of Experimental Medicine, 2017).

Legend:
[1] = tested on: acutely isolated microglia and PBMCs; assay type: in vivo, mouse; details: after 10 d of LA-1 injections; n = 5 mice per group; Fig. S2 I, J
Method in brief: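 Mice received 500 µl of 50 µM test compound or DMSO vehicle in PBS i.p. daily for 10 d. Microglia were isolated from perfused, enzymatically dissociated brains with CD45 microbeads, and PBMCs by Ficoll. Cells were kept on ice, washed and Fc-blocked 15 min. They were then stained 30 min with labelled antibodies against CD162, CD62L, CD18, CD54, CD14, CD49d, CD11a and CD11b.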

ISF Aβ = assay type: in vivo, mouse; details: 4-h LA-1 infusion and 12-h washout; n = 2 mice; Fig. 5 D, E
Method in brief: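 A 38-kD cutoff microdialysis probe was placed in the left hippocampus (bregma −3.1, midline −2.5, 3.2 mm below dura, 12°). It was perfused at 1 µl/min with 0.15% BSA artificial CSF, pH 7.35. After 8 h baseline, test compound was reverse-dialysed at 100 µM. Fractions were collected every 60–90 min, and Aβ40 was measured by sandwich ELISA (mHJ2 capture, mHJ5.1 detection). Male mice were used.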

CR3^kd cells = assay: Cell-based Aβ degradation assay with LA-1 treatment in CR3 knockdown cells; details: CR3 knockdown BV2 cells; Fig. 4 B
Method in brief: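 CR3kd BV2 cells carried a stable CD11b-targeting shRNA lentivirus; controls carried empty vector. Lines were selected with 5 µg/ml puromycin and sorted for CD11b <80% of control. Cells were seeded at 250,000/well and attached overnight. Test compound or vehicle in serum-free DMEM was added 30 min before 1 µg/ml Aβ1-42. Timed samples went into 2× protease inhibitor. Total Aβ was measured by electrochemiluminescent ELISA (21D12 capture, 3D6 detection, Aβ1-40 standards).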

[2] = Mass spectrometric analysis of LA-1 in brain and plasma; assay type: in vivo, mouse; details: concluded from brain levels after single i.p. dose, perfused brains
Method in brief: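 Male C57BL/6 mice received 500 µl of 50 µM test compound i.p., three mice per time point, sampled from 5 min to 8 h. EDTA plasma and PBS-perfused hemibrains were collected; brain was homogenised in water. Extracts diluted in methanol/acetonitrile were analysed by C18 LC-MS/MS (isocratic 85% acetonitrile, MRM m/z 420.103→375.800 and 420.103→230.000). Levels were interpolated from spiked-matrix standard curves by cubic regression.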

primary microglia = assay: qPCR analysis of mRNA from primary microglia of LA-1-treated mice; assay type: in vivo, mouse; details: microglia from LA-1-treated mice, qPCR normalized to GAPDH, n = 5
Method in brief: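 Mice received test compound i.p. daily for 10 d (500 µl of 50 µM; DMSO/PBS vehicle). Microglia were isolated from perfused, dissociated brains with CD45 microbeads and frozen immediately for RNA. cDNA diluted 1:20 was amplified with SYBR Green. Expression was calculated by ΔΔCt relative to GAPDH.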

[3] = tested on: APP-overexpressing Chinese hamster ovary cells; assay: APP expression and processing after LA-1 treatment; assay type: cell-based; details: APP-overexpressing CHO cells, lysates and supernatants after 6 h; Fig. S2 A–F
Method in brief: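 Cells were APP-overexpressing CHO cells exposed to test compound in serum-free culture medium. Lysates and supernatants were harvested after 6 h.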

Vascular adhesion markers on acutely isolated microglia and PBMCs [1]: no changes
BBB penetration [2]: demonstrating BBB penetration
Compound: O=C(O)c1ccc(-c2ccc(/C=C3\SC(=S)N(Cc4ccccc4)C3=O)o2)cc1 [LA-1, Leukadherin 1]
Reversibility of ISF Aβ reduction after exchanging drug for perfusion buffer (ISF Aβ): reversible
LA-1 effect on Aβ degradation in CR3^kd cells (CR3^kd cells): absent
tPA mRNA in microglia (primary microglia; Fig. 4 E): significant increase
MMP2 or MMP9 mRNA levels in microglia (primary microglia; Fig. 4 F): did not observe differences
APP expression and processing [3]: did not change
